The text below walks through data of ChEMBL document CHEMBL4219195, “Discovery of a quinoline-based phenyl sulfone derivative as an antitrypanosomal agent” (Bioorg Med Chem Lett, 2018).

The target of one test is Rhodesain (Trypanosoma brucei rhodesiense, UniProt Q95PM0). Description: Inhibition of Trypanosoma brucei rhodesain expressed in Pichia pastoris using Z-phe-Arg-AMC as substrate preincubated for 1 hr followed by substrate addition by fluorescence assay. In a few lines: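 Rhodesain at 0.8 nM final was pre-incubated 1 h with compound at 20 μM final in 50 mM sodium acetate pH 5.5, 2 mM DTT, 0.01% Triton X-100. Then 10 μM Z-Phe-Arg-AMC was added, and cleavage was read as RFU/sec at 25 °C (ex 355/em 460 nm). E-64 (10 μM) defined 100% inhibition.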
Chain of Rhodesain (Q95PM0 whole entry): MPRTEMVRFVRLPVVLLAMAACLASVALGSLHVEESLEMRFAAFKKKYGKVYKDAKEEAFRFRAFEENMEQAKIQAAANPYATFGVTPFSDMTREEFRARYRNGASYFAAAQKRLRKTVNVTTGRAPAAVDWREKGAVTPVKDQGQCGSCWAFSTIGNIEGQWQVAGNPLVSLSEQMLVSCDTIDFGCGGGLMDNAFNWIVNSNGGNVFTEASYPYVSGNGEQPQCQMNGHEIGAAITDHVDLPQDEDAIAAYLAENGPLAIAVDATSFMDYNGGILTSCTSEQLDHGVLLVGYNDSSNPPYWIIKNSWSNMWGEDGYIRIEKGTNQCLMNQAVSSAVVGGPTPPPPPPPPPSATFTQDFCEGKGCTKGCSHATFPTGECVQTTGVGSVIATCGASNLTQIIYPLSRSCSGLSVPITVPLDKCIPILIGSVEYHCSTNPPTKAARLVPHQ

For test [1], the target named is Procathepsin L (Homo sapiens) (UniProt P07711). Description: Inhibition of human liver cathepsin L using Z-phe-Arg-AMC as substrate at 0.1 to 125 uM preincubated for 1 hr followed by substrate addition by fluorescence assay. In short, it runs like this:
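Human liver CatL at 0.58 nM in 400 mM sodium acetate pH 5.5 with 8 mM DTT, 4 mM EDTA and 0.01% Triton X-100. Enzyme and compound preincubated 1 h, then Z-Phe-Arg-AMC (20 μM) added. AMC fluorescence rate read at ex 355/em 460 nm, 25 °C.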

In test [2] the test system is Trypanosoma brucei. The test can be described thus: Antitrypanosomal activity against Trypanosoma brucei 427 bloodstream forms assessed as parasitic growth inhibition after 48 hrs by alamar blue assay. It counts as functional, organism-based. As to conditions: Trypanosoma brucei, 427, 48 h. In short, it runs like this:
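Bloodstream forms in supplemented HMI-9 medium (10% FBS, 10% Serum Plus, cysteine, hypoxanthine, β-mercaptoethanol, thymidine, pyruvate, bathocuproinesulfonate, Tween 80), 5 × 10³ cells/well, compound exposure 48 h in DMSO. Alamar blue then added, 4 h at 37°C; fluorescence ex 530/em 590 nm. Triplicates; IC50 from 0.3–50 μM range; suramin positive control.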
In general terms: Resazurin is reduced to fluorescent resorufin, in cell work by metabolically active cells.

The target in test [3] is Rhodesain (Trypanosoma brucei rhodesiense) (UniProt Q95PM0). The test can be described thus: Inhibition of Trypanosoma brucei rhodesain expressed in Pichia pastoris assessed as rato of Kinact to Ki using Z-phe-Arg-AMC as substrate preincubated for 1 hr followed by substrate additon by fluorescence assay. In a few lines:
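Time-dependent inactivation study: rhodesain mixed with inhibitor (0, 0.06, 0.12, 0.24, 0.97, 3.9 μM) in assay buffer (50 mM sodium acetate pH 5.5, 2 mM DTT, 0.01% Triton X-100). Aliquots drawn every 10 min, assayed with 10 μM Z-Phe-Arg-AMC, RFU/sec followed 7 min at 25 °C (ex 355/em 460 nm). Analysed by pseudo-first-order inhibition plots.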

For another test, the system named is HepG2. Description: Cytotoxicity against human HepG2 cells assessed as decrease in cell viability after 72 hrs by MTT assay. To be noted: HepG2, 72 h. In kind it is cell-based. In short, it runs like this:
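HepG2 cells kept in DMEM:F12 with 10% FBS, pen/strep and 0.0125% Tween 80 at 37°C, 5% CO2. Cells trypsinized, seeded at 5 × 10⁵ cells/mL and left ~24 h, then given compounds in DMSO for 72 h. Medium replaced with MTT-containing medium for 1.5 h; formazan dissolved in DMSO; A550. Triplicates. Controls: 10% SDS, podophyllotoxin.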
A general note: Formazan colour is commonly taken as a measure of viable cells.

In test [4] the target is Rhodesain (Trypanosoma brucei rhodesiense) (UniProt Q95PM0). The test can be described thus: Inhibition of Trypanosoma brucei rhodesain expressed in Pichia pastoris at 20 uM using Z-phe-Arg-AMC as substrate preincubated for 1 hr followed by substrate addition by fluorescence assay. In short, it runs like this: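 Enzyme at 0.8 nM final with compound at 20 μM final, 1 h preincubation in 50 mM sodium acetate pH 5.5 with 2 mM DTT and 0.01% Triton X-100. Z-Phe-Arg-AMC (10 μM) then added. Cleavage rate (RFU/sec) read at 25 °C, ex 355/em 460 nm. E-64 (10 μM) served as 100% inhibition control.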
Chain of Rhodesain (Trypanosoma brucei rhodesiense) (Q95PM0 1-450): as the sequence (Q95PM0 whole entry) above

Test [5] concerns Trypanosoma brucei. Description: Antitrypanosomal activity against luciferase expressing Trypanosoma brucei STIB795 bloodstream forms infected in NMRI mouse assessed as parasitic growth inhibition at 50 to 100 mg/kg, ip administered for 4 consecutive days starting at 3 days post infection measured at 24 hrs post dose by live imaging analysis. It counts as functional, organism-based. In short, it runs like this:
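Groups of four female mice, each inoculated ip with 1 × 10⁴ bloodstream forms. Groups: control, 50 mg/kg/day and 100 mg/kg/day. Dosing ip in water plus 10% DMSO began 3 days post-infection. Parasitemia followed by live imaging. Moribund mice euthanized once parasitemia was detected.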

The structures appear in SMILES notation. The source made the active and inactive calls. The rule behind the calls is not given here. A value given as a limit tells only on which side of the number the result lay.

Chain of Procathepsin L (Homo sapiens) (P07711 114-333 limits assumed): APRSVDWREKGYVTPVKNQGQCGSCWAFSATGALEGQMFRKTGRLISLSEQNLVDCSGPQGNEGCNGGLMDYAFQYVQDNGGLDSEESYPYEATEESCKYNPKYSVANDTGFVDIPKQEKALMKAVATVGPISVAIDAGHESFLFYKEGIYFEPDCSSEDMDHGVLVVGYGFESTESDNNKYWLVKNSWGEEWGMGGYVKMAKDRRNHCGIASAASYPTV

Usually IC50 stands for the concentration that gives 50% inhibition. As for `O=C(N[C@H](/C=C/S(=O)(=O)c1ccccc1)CCc1ccccc1)c1cccc2cccnc12`, the half-maximal inhibitory concentration (IC50) at Rhodesain is 0.8 µM; in the test on Trypanosoma brucei [2], 5.97 µM; in the test on HepG2, greater than 80 µM. Also, the inhibition result in test [1] is “inactive”. Also, the Ratio in test [3] turned out to be 99 M⁻¹ s⁻¹. For the same compound, the inhibition entry in test [4] is “Active”.

In the case of `O=C(Cc1ccc(OC/C=C/S(=O)(=O)c2ccccc2)cc1)NC12CC3CC(CC(C3)C1)C2`, the values for the IC50 in the test on Trypanosoma brucei [2] and with HepG2 were 11.7 µM and greater than 20 µM, respectively. Besides, in test [4], the inhibition result was “inactive”.

As to `CC1=C[C@@H](OC(=O)Cc2ccc(OC/C=C/S(=O)(=O)c3ccccc3)cc2)C2C[C@H]1C2(C)C`, the IC50 in the test with Trypanosoma brucei [2] and in the test with HepG2 was greater than 20 µM in each case. The inhibition result in test [4] is “inactive”.

For the compound `C[C@H](NC(=O)Cc1ccc(OC/C=C/S(=O)(=O)c2ccccc2)cc1)c1ccc2ccccc2c1`, the figures for the concentration for half-maximal inhibition (IC50) in the test with Trypanosoma brucei [2] and in the test with HepG2 were 5.45 µM and greater than 20 µM, respectively. The inhibition result in test [4] is “inactive”.

As for `O=C(Cc1ccc(OC/C=C/S(=O)(=O)c2ccccc2)cc1)Oc1ccc(C2CCCC2)cc1`, the IC50 in the test with Trypanosoma brucei [2] was 6.04 µM; in the test with HepG2, greater than 20 µM. In addition, the inhibition result in test [4] was “inactive”.

Regarding `CC1(C)[C@H]2CC=C(CCOC(=O)Cc3ccc(OC/C=C/S(=O)(=O)c4ccccc4)cc3)[C@@H]1C2`, the IC50 was 2.01 µM with Trypanosoma brucei [2] and greater than 80 µM in the test on HepG2. The inhibition entry in test [4] was “inactive”.

For the compound `O=C(Cc1ccc(OC/C=C/S(=O)(=O)c2ccccc2)cc1)Oc1ccc(Cc2ccccc2)cc1`, the IC50 in the test with Trypanosoma brucei [2] was 1.47 µM; in the test with HepG2, greater than 80 µM. Moreover, the inhibition result in test [4] is “inactive”.

As for `CC(C)c1ccc(OC(=O)Cc2ccc(OC/C=C/S(=O)(=O)c3ccccc3)cc2)cc1`, the IC50 in the test on Trypanosoma brucei [2] and in the test with HepG2 was greater than 20 µM throughout. Further, the inhibition entry in test [4] is “inactive”.

For the compound `Cc1ccc(C(=O)Nc2ccc(S(=O)(=O)O)c3cc(S(=O)(=O)O)cc(S(=O)(=O)O)c23)cc1NC(=O)c1cccc(NC(=O)Nc2cccc(C(=O)Nc3cc(C(=O)Nc4ccc(S(=O)(=O)O)c5cc(S(=O)(=O)O)cc(S(=O)(=O)O)c45)ccc3C)c2)c1` [SURAMIN], the IC50 with Trypanosoma brucei [2] was 0.004 µM.

For the compound `C[C@H](OC(=O)Cc1ccc(OC/C=C/S(=O)(=O)c2ccccc2)cc1)c1ccc2ccccc2c1`, the IC50 was 5.62 µM in the test with Trypanosoma brucei [2] and greater than 20 µM in the test with HepG2. For the same compound, in test [4], the inhibition result is “inactive”.

Take `CC1(C)C2CC[C@]1(C)C(NC(=O)Cc1ccc(OC/C=C/S(=O)(=O)c3ccccc3)cc1)C2` (some centres not stated): the half-maximal inhibitory concentration (IC50) is 10.8 µM in the test on Trypanosoma brucei [2] and greater than 20 µM in the test with HepG2. In addition, the inhibition entry in test [4] is “inactive”.

On to `O=C(Cc1ccc(OC/C=C/S(=O)(=O)c2ccccc2)cc1)Oc1ccc(C(F)(F)F)cc1`, for which the IC50 in the test on Trypanosoma brucei [2] and in the test on HepG2 was greater than 20 µM throughout. In test [4], the inhibition result was “inactive”.

Turning to `CC1(C)C2CC=C(CCOC(=O)Cc3ccc(OC/C=C/S(=O)(=O)c4ccccc4)cc3F)C1C2` (configuration not stated), the IC50 with Trypanosoma brucei [2] was 7.03 µM; in the test with HepG2, greater than 20 µM. Besides, the inhibition result in test [4] is “inactive”.

Take `CCCN1CCC(NC(=O)Cc2ccc(OC/C=C/S(=O)(=O)c3ccccc3)cc2)CC1`: the IC50 in the test with Trypanosoma brucei [2] and in the test on HepG2 was greater than 20 µM throughout. For the same compound, in test [4], the inhibition result was “inactive”.

Turning to `CC1(C)[C@H]2CC=C(CCOC(=O)Cc3ccc(OC/C=C/S(=O)(=O)c4ccccc4)c(Cl)c3)[C@@H]1C2`, the figures for the IC50 in the test with Trypanosoma brucei [2] and in the test on HepG2 were 3.04 µM and greater than 80 µM, respectively. Further, the inhibition entry in test [4] was “inactive”.

With `O=C(Cc1ccc(OC/C=C/S(=O)(=O)c2ccccc2)cc1)OC1CCC[C@@H]2CCCC[C@H]12` (some centres not stated), the IC50 with Trypanosoma brucei [2] was 5.63 µM; in the test on HepG2 it was greater than 20 µM. Moreover, the inhibition result in test [4] was “inactive”.

With `CN1CCC(NC(=O)Cc2ccc(OC/C=C/S(=O)(=O)c3ccccc3)cc2)CC1`, the concentration for half-maximal inhibition (IC50) in the test with Trypanosoma brucei [2] and with HepG2 was greater than 20 µM throughout. In test [4], the inhibition entry was “inactive”.

For `CC1(C)C2CC[C@]1(C)C(OC(=O)Cc1ccc(OC/C=C/S(=O)(=O)c3ccccc3)cc1)C2` (some centres not stated), the concentration for half-maximal inhibition (IC50) with Trypanosoma brucei [2] is 7.16 µM; in the test with HepG2, greater than 20 µM. Besides, the inhibition entry in test [4] was “inactive”.

Regarding `CC1(C)[C@@H]2CC[C@@](C)(C2)[C@@H]1OC(=O)Cc1ccc(OC/C=C/S(=O)(=O)c2ccccc2)cc1`, the results for the half-maximal inhibitory concentration (IC50) in the test with Trypanosoma brucei [2] and in the test on HepG2 were 4.04 µM and 11.9 µM, respectively. The inhibition entry in test [4] was “inactive”.

Regarding `O=C(Cc1ccc(OC/C=C/S(=O)(=O)c2ccccc2)cc1)Oc1ccc2cc(Br)ccc2c1`, the IC50 in the test on Trypanosoma brucei [2] is 2.18 µM; in the test on HepG2 it was greater than 80 µM. The inhibition entry in test [4] is “inactive”.

Regarding `CC(C)CCC[C@@H](C)[C@H]1CC[C@H]2[C@@H]3CC[C@H]4C[C@@H](OC(=O)Cc5ccc(OC/C=C/S(=O)(=O)c6ccccc6)cc5)CC[C@]4(C)[C@H]3CC[C@]12C`, the IC50 with Trypanosoma brucei [2] and with HepG2 was greater than 20 µM throughout. Further, in test [4], the inhibition result is “inactive”.

For `COc1cc([C@@H]2c3cc4c(cc3[C@H](O)[C@H]3COC(=O)[C@H]23)OCO4)cc(OC)c1OC` [PODOFILOX], the IC50 in the test with HepG2 was 0.008 µM.

Take `CC1(C)C2CC=C(COC(=O)Cc3ccc(OC/C=C/S(=O)(=O)c4ccccc4)cc3)C1C2` (configuration not stated): the IC50 in the test with Trypanosoma brucei [2] and in the test on HepG2 was greater than 20 µM each time. Moreover, the inhibition result in test [4] was “inactive”.

`O=C(Cc1ccc(OC/C=C/S(=O)(=O)c2ccccc2)cc1)Nc1cccc2cccnc12`: in the test with Trypanosoma brucei [5], the result was inactive. Also, the IC50 with Trypanosoma brucei [2] was 0.76 µM; in the test with HepG2, greater than 80 µM. For the same compound, in test [4], the inhibition entry is “inactive”.
